Measured values gathered from unrelated publications.
Compare with care: the assays were run in different laboratories.
Target: Fibroblast growth factor receptor 4 (FGFR4, Homo sapiens, UniProt P22455)

| SMILES | read-out | action | method | concentration | endpoint | result |
| --- | --- | --- | --- | --- | --- | --- |
| C1=C/COCc2cc(ccc2OCCN2CCCC2)Nc2nccc(n2)-c2cccc(c2)COC/1 | binding | – | – | 0.1 µM | remaining binding | 100% |
| C=CC(=O)N1CCC([C@@H]2CCNc3c(C(N)=O)c(-c4ccc(Oc5ccccc5)cc4)nn32)CC1 | cell-free assay | – | – | 1 µM | inhibition | 10% |
| COc1ccc2[nH]c3c4[nH]c5ccc(OC)cc5c4c4c(c3c2c1)C(=O)NC4=O | binding | – | – | 1 µM | remaining binding | 85% |
| CC(C)S(=O)(=O)c1ccc2nccc(Nc3ccc4sc(C5CCCC5)nc4c3)c2c1 | enzyme activity | inhibitor | – | 1 µM | activity vs control | 108% |
| CCCCC(=O)Nc1ccc(-c2ccc3ncn(CCC)c(=O)c3c2)cn1 | binding | – | competition with immobilised ligand | 0.5 µM | remaining binding | 100% |
| C=CC(=O)N1CCC[C@@H](n2nc(-c3ccc(Oc4ccccc4)cc3)c3c(N)ncnc32)C1 | enzyme activity | inhibitor | – | 1 µM | inhibition | 8% |
| C[C@H]1CC[C@H](n2c3cnccc3c3cnc(Nc4ccc5c(n4)CCN(C(=O)CO)C5)nc32)CC1 | binding | – | – | 1 µM | remaining binding | 100% |
| COc1ccc2oc(-c3ccc4nc(N)oc4c3)c/c(=N\c3ccccc3NC(=O)CCN)c2c1 | binding | – | – | 1 µM | remaining binding | 102% |
